# Laboratory results as given in the M2OR odorant receptor database.
# Assays:
# Settings in all cases: stereoisomer not certain
# UniProt Q8VGM2 = target: T1, UniProt Q8VGM2
# T1 sequence (whole entry): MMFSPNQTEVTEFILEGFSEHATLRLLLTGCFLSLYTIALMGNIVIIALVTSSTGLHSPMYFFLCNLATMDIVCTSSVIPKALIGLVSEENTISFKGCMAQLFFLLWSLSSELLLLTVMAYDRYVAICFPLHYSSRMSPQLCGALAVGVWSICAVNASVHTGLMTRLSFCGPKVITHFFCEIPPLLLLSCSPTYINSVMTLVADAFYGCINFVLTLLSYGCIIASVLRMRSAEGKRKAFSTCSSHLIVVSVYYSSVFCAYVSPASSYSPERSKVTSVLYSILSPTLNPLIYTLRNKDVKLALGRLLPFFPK
# How it was run: (§1)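 Each entry records the cell line, G-protein, co-transfected protein and tags used. Methods varied with the source, often transient luciferase assays in mammalian cell lines. A receptor–molecule pair is called responsive (active) if the original authors judged its signal statistically different from baseline and non-responsive (inactive) otherwise.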
# UniProt Q8VGP6 = target: T2, UniProt Q8VGP6
# T2 sequence (whole entry): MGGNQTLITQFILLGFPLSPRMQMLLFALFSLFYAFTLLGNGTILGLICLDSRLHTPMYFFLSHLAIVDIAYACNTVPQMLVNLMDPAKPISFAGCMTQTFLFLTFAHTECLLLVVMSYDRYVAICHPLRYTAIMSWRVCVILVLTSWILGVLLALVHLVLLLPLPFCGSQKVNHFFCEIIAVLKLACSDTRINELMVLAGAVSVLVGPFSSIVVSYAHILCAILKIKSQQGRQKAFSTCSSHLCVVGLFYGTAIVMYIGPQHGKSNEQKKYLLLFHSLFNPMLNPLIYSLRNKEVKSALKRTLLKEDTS
# How it was run: as §1
# UniProt Q8VGQ3 = target: T3, UniProt Q8VGQ3
# T3 sequence (whole entry): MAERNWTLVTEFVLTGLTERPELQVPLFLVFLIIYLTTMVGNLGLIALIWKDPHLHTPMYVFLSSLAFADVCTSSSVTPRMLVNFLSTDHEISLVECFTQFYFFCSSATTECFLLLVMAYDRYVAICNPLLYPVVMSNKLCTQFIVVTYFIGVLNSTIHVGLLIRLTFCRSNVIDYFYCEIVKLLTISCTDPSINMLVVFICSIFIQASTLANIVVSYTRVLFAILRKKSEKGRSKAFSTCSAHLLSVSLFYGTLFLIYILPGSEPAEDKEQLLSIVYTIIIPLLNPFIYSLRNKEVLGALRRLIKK
# How it was run: as §1
# UniProt Q8VGT4 = target: T4, UniProt Q8VGT4
# T4 sequence (whole entry): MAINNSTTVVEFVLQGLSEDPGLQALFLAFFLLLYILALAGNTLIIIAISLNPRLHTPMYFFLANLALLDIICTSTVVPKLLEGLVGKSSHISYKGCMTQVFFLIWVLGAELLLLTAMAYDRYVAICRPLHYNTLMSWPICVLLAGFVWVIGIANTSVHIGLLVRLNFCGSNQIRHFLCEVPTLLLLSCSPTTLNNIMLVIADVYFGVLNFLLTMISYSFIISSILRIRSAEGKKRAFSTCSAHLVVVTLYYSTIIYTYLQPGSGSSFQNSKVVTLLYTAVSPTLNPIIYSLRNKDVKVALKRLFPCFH
# How it was run: as §1
# UniProt Q8VGU3 = target: T5, UniProt Q8VGU3
# T5 sequence (whole entry): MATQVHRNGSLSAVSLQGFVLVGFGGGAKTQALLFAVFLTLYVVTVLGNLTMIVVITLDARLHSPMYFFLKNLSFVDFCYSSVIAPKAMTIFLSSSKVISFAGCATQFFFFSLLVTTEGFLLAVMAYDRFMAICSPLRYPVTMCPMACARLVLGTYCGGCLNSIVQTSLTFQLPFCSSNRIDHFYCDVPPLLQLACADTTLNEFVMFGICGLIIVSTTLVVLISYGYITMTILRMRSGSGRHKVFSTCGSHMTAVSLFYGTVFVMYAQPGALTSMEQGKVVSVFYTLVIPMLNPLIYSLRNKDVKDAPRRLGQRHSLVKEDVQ
# How it was run: as §1
# UniProt Q8VGV1 = target: T6, UniProt Q8VGV1
# T6 sequence (whole entry): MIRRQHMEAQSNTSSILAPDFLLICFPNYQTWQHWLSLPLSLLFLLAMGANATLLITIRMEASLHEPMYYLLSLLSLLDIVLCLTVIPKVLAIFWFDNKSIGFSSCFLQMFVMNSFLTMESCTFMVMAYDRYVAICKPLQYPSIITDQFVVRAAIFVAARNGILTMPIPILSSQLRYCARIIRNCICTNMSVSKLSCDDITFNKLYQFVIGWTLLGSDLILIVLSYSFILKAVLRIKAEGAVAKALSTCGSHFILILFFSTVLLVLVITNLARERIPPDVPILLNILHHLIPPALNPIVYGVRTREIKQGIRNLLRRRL
# How it was run: as §1
# UniProt Q8VGV7 = target: T7, UniProt Q8VGV7
# T7 sequence (whole entry): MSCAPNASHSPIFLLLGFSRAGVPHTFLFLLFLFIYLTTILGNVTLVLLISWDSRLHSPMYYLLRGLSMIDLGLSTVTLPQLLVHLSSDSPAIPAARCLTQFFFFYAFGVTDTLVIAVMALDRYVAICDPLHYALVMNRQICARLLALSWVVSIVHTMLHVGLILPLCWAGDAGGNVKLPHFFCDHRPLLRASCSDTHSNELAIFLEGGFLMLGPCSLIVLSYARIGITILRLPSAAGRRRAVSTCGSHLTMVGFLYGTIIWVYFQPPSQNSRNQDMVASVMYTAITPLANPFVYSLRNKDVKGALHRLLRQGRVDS
# How it was run: as §1
# UniProt Q8VGX3 = target: T8, UniProt Q8VGX3
# T8 sequence (whole entry): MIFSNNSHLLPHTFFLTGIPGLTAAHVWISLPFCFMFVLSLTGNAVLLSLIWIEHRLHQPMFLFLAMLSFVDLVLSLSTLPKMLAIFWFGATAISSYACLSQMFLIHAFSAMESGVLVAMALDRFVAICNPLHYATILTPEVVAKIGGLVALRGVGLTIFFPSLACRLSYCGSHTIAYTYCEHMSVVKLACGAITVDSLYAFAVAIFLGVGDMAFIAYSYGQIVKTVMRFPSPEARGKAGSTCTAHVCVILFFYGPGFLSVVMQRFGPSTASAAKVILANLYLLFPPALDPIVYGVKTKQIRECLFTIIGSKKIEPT
# How it was run: as §1
# UniProt Q8VGX5 = target: T9, UniProt Q8VGX5
# T9 sequence (whole entry): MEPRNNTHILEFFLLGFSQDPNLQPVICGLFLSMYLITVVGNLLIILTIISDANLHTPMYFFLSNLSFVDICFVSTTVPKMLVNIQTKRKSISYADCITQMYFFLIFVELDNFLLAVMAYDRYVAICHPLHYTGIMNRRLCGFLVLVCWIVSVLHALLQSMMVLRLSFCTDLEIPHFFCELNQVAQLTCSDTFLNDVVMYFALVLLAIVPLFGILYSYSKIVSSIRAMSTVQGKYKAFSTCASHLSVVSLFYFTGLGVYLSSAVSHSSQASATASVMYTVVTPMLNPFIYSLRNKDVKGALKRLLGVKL
# How it was run: as §1
# UniProt Q8VGW5 = target: T10, UniProt Q8VGW5
# T10 sequence (whole entry): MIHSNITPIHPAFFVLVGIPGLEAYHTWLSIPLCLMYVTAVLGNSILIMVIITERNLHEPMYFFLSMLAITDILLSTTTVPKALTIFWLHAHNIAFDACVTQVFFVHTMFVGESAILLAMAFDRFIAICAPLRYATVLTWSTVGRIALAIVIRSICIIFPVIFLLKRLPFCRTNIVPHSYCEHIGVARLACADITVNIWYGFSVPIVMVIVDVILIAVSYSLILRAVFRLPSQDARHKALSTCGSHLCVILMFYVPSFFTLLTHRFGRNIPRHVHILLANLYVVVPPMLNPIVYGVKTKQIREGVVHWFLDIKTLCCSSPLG
# How it was run: as §1
SMILES,odorant receptor agonist call (UniProt Q8VGM2),odorant receptor agonist call (UniProt Q8VGP6),odorant receptor agonist call (UniProt Q8VGQ3),odorant receptor agonist call (UniProt Q8VGT4),odorant receptor agonist call (UniProt Q8VGU3),odorant receptor agonist call (UniProt Q8VGV1),odorant receptor agonist call (UniProt Q8VGV7),odorant receptor agonist call (UniProt Q8VGX3),odorant receptor agonist call (UniProt Q8VGX5),odorant receptor agonist call (UniProt Q8VGW5)
c1ccccc1,inactive,inactive,inactive,inactive,inactive,inactive,inactive,inactive,inactive,
O=C1CCOc2ccccc21,inactive,inactive,inactive,inactive,inactive,inactive,inactive,inactive,active,
CC(=O)OCC=C(C)C,inactive,inactive,inactive,inactive,inactive,inactive,inactive,inactive,active,
CCCCCC1=C(C)CCC1=O,inactive,inactive,inactive,inactive,inactive,inactive,inactive,inactive,active,
O=C1Cc2ccccc2O1,inactive,inactive,inactive,inactive,inactive,inactive,inactive,inactive,active,
CCCCCOC(=O)CCCCC,inactive,inactive,inactive,inactive,inactive,inactive,inactive,inactive,inactive,
CCCCCCCCS,inactive,inactive,inactive,inactive,inactive,inactive,inactive,inactive,inactive,
CCCCC(C)=O,inactive,inactive,inactive,inactive,inactive,inactive,inactive,inactive,inactive,
CCOC(=O)C(C)C,inactive,inactive,inactive,inactive,inactive,inactive,inactive,inactive,inactive,
CCCCCCCCCC(=O)[O-].[H+],inactive,inactive,inactive,inactive,inactive,active,inactive,inactive,inactive,inactive
C=C(C)C1CCC(C)C(=O)C1 (stereo not drawn),inactive,inactive,active,inactive,inactive,inactive,inactive,inactive,active,
CCC(=O)O,inactive,inactive,inactive,inactive,inactive,inactive,inactive,inactive,inactive,
CCCCC(=O)O,inactive,inactive,inactive,inactive,inactive,inactive,inactive,inactive,inactive,
CCCCCCCCCCO,inactive,active,inactive,inactive,inactive,inactive,inactive,inactive,inactive,
O=C(c1ccccc1)c1ccccc1,inactive,inactive,inactive,inactive,inactive,inactive,inactive,inactive,inactive,
CCCCCC=O,inactive,inactive,inactive,inactive,inactive,inactive,inactive,inactive,inactive,
CCCCCC(=O)CC,inactive,inactive,inactive,inactive,inactive,inactive,inactive,inactive,inactive,

SMILES,odorant receptor agonist call (UniProt Q8VGM2),odorant receptor agonist call (UniProt Q8VGP6),odorant receptor agonist call (UniProt Q8VGQ3),odorant receptor agonist call (UniProt Q8VGT4),odorant receptor agonist call (UniProt Q8VGU3),odorant receptor agonist call (UniProt Q8VGV1),odorant receptor agonist call (UniProt Q8VGV7),odorant receptor agonist call (UniProt Q8VGX3),odorant receptor agonist call (UniProt Q8VGX5),odorant receptor agonist call (UniProt Q8VGW5)
CCCCOC=O,inactive,inactive,inactive,inactive,inactive,inactive,inactive,inactive,inactive,
CC(C)=CCCC(C)=CCO,inactive,inactive,inactive,inactive,inactive,inactive,inactive,inactive,active,
CCCCCCCCO,inactive,active,inactive,inactive,inactive,inactive,inactive,inactive,inactive,inactive
CCCCCCO,inactive,inactive,inactive,inactive,inactive,inactive,inactive,inactive,inactive,inactive
CCCCC(=O)CC,inactive,inactive,inactive,inactive,inactive,inactive,inactive,inactive,inactive,
CC(=O)Oc1ccccc1,inactive,inactive,inactive,inactive,inactive,inactive,inactive,inactive,active,
CC(C)=CCCC(C)CCO (stereo not drawn),inactive,inactive,inactive,inactive,inactive,inactive,inactive,inactive,inactive,
CCCC(=O)C(C)=O,inactive,inactive,inactive,inactive,inactive,inactive,inactive,inactive,inactive,
CCCCCCCO,inactive,active,inactive,inactive,inactive,inactive,inactive,inactive,inactive,inactive
CCCCCCCCC(=O)O,inactive,inactive,inactive,inactive,inactive,active,inactive,inactive,inactive,inactive
C=CCOC(=O)CCCCCC,inactive,inactive,inactive,inactive,inactive,inactive,inactive,inactive,inactive,
CCCCCCCC(C)=O,inactive,inactive,inactive,inactive,inactive,inactive,inactive,inactive,inactive,
CCCCCCCCCO,inactive,active,inactive,inactive,inactive,inactive,inactive,inactive,inactive,inactive
CCCCCCC(C)=O,inactive,inactive,inactive,inactive,inactive,inactive,inactive,inactive,inactive,
CCC(=O)C(=O)CC,inactive,inactive,inactive,inactive,inactive,inactive,inactive,inactive,inactive,
CC12CCC(CC1=O)C2(C)C (stereo not drawn),inactive,inactive,inactive,active,inactive,inactive,inactive,inactive,active,
